According to ChEMBL document CHEMBL1143422, “In vitro selection and characterization of human immunodeficiency virus type 2 with decreased susceptibility to lopinavir” (Antimicrob Agents Chemother, 2007):
Calls of active or inactive are those of the source. The calls are words filed in the database; no cut-off is given here.

Tests used:
[1] = system: Human immunodeficiency virus 2; assay: Antiviral activity against wild type HIV2 ROD infected in human CEM cells assessed as inhibition of virus production after 7 days by Lenti-RT activity assay; type: functional, organism-based; details: Human immunodeficiency virus 2, ROD, CCRF-CEM, 168 h
[2] = system: Human immunodeficiency virus 1; assay: Antiviral activity against HIV1 NL4-3 infected in human MT4 cells assessed as reduction in virus-induced cytopathic effect after 5 days by MTT assay; type: functional, organism-based; details: Human immunodeficiency virus 1, NL4-3, MT4, 120 h
Method in brief: (§1)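 MT4 cells were infected 1 h with 50–100 pg RNA virus, washed twice, and exposed in triplicate to half-log PI dilutions (DMSO 1% final) for 5 days at 37°C. Cell viability was read by MTT: 4 h, SDS/HCl lysis overnight, OD at 570/650 nm. Cytopathic-effect reduction was scaled between infected and uninfected controls. EC50 by nonlinear regression, mean of three experiments.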

[3] = system: Human immunodeficiency virus 2; assay: Antiviral activity against HIV2 ROD with protease V47A mutation infected in human CEM cells assessed as inhibition of virus production after 7 days by Lenti-RT activity assay; type: functional, organism-based; details: Human immunodeficiency virus 2, ROD, CCRF-CEM, 168 h
Method in brief: (§2)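 Protease mutant clones of HIV-2ROD came from site-directed mutagenesis of pSL-3, with stocks made by 293T transfection. CEM174 cells were infected with 100 pg RT of virus for 2 h at 37°C, washed, and seeded at 2 × 10^5 cells/ml. PI was added as 1:4 serial dilutions, 1% DMSO final, and incubated 7 days. Supernatant RT was read, in triplicate. EC50 came from nonlinear regression, and fold-change is mutant EC50 divided by HIV-2ROD EC50.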

[4] = system: Human immunodeficiency virus 2; assay: Antiviral activity against HIV2 MS infected in human MT4 cells assessed as reduction in virus-induced cytopathic effect after 5 days by MTT assay; type: functional, organism-based; details: Human immunodeficiency virus 2, MT4, 120 h; method in brief: as §1
[5] = system: Human immunodeficiency virus 2; assay: Antiviral activity against HIV2 CBL-23 infected in human PBMC assessed as inhibition of virus production after 5 days by Lenti-RT activity assay; type: functional, organism-based; details: Human immunodeficiency virus 2, CBL-23, 120 h
Method in brief: (§3)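 PBMCs were stimulated with PHA (5 μg/ml) for 3 days, then kept in 20% FBS medium with IL-2 (50 U/ml). Cells were infected 1 h with 50–100 pg RNA virus, washed twice, and given half-log PI dilutions (DMSO 1% final) in triplicate. After 5 days at 37°C, supernatant RT was read versus infected control. EC50 by nonlinear regression, mean of three experiments.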

MT4 = assay: (§4) Ratio of EC50 for HIV2 MS to EC50 for HIV1 NL4-3 infected in human MT4 cells; type: functional
PBMC [6] = assay: (§5) Ratio of EC50 for HIV2 CBL-23 infected in human PBMC to EC50 for HIV1 NL4-3 infected in human MT4 cells; type: functional
[7] = system: Human immunodeficiency virus 2; assay: Ratio of EC50 for HIV2 ROD with protease G17N/V47A mutation to EC50 for wild type HIV2 ROD; type: functional; method in brief: as §2
[8] = system: Human immunodeficiency virus 2; assay: Antiviral activity against HIV2 ROD with protease G17N/V47A mutation infected in human CEM cells assessed as inhibition of virus production after 7 days by Lenti-RT activity assay; type: functional, organism-based; details: Human immunodeficiency virus 2, ROD, CCRF-CEM, 168 h; method in brief: as §2
[9] = system: Human immunodeficiency virus 2; assay: Ratio of EC50 for HIV2 ROD with protease G17N mutation to EC50 for wild type HIV2 ROD; type: functional; method in brief: as §2
PBMC [10] = assay: (§6) Ratio of EC50 for HIV2 CDC310319 infected in human PBMC to EC50 for HIV1 NL4-3 infected in human MT4 cells; type: functional
[11] = system: Human immunodeficiency virus 2; assay: Antiviral activity against HIV2 ROD with protease G17N mutation infected in human CEM cells assessed as inhibition of virus production after 7 days by Lenti-RT activity assay; type: functional, organism-based; details: Human immunodeficiency virus 2, ROD, CCRF-CEM, 168 h; method in brief: as §2
[12] = system: Human immunodeficiency virus 2; assay: Antiviral activity against HIV2 CDC310319 isolate infected in human PBMC assessed as inhibition of virus production after 5 days by Lenti-RT activity assay; type: functional, organism-based; details: Human immunodeficiency virus 2, 120 h; method in brief: as §3
[13] = system: Human immunodeficiency virus 2; assay: Ratio of EC50 for HIV2 ROD with protease V47A mutation to EC50 for wild type HIV2 ROD; type: functional; method in brief: as §2
[14] = as §4; type: functional
[15] = as §5; type: functional
[16] = as §6; type: functional
[17] = system: Human immunodeficiency virus 2; assay: Antiviral activity against HIV2 MS infected in human MT4 cells […] after 1 passage; type: functional, organism-based; details: Human immunodeficiency virus 2, MT4
[18] = system: Human immunodeficiency virus 2; assay: Antiviral activity against HIV2 MS infected in human MT4 cells […] after 18 passages; type: functional, organism-based; details: Human immunodeficiency virus 2, MT4
[19] = system: Human immunodeficiency virus 2; assay: Ratio of EC50 for HIV2 MS infected in human MT4 cells after 1 passage to EC50 for HIV2 MS infected in human MT4 cells; type: functional
[20] = system: Human immunodeficiency virus 2; assay: Ratio of EC50 for HIV2 MS infected in human MT4 cells after 18 passages to EC50 for HIV2 MS infected in human MT4 cells; type: functional
[21] = system: Human immunodeficiency virus 1; assay: Antiviral activity against HIV1 NL4-3 infected in human PBMC cells assessed as inhibition of virus production after 5 days by Lenti-RT activity assay; type: functional, organism-based; method in brief: as §3
[22] = system: Human immunodeficiency virus 2; assay: Antiviral activity against HIV2 MS infected in human PBMC cells assessed as inhibition of virus production after 5 days by Lenti-RT activity assay; type: functional, organism-based; details: Human immunodeficiency virus 2, PBMC, 120 h
Method in brief: (§7)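 Infection used 50 to 100 pg RNA for 1 h, followed by two washes. MT4 cells or PHA-stimulated, IL-2-maintained PBMCs were then exposed to half-log PI dilutions in triplicate, with 1% DMSO final. Incubation was 5 days at 37°C. Day-5 supernatant RT was read by Lenti-RT assay. EC50 came from nonlinear regression, as the mean of three independent experiments.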

[23] = system: Human immunodeficiency virus 2; assay: Antiviral activity against HIV2 MS infected in human MT4 cells assessed as inhibition of virus production after 5 days by Lenti-RT activity assay; type: functional, organism-based; details: Human immunodeficiency virus 2, MT4, 120 h; method in brief: as §7
[24] = system: Human immunodeficiency virus 1; assay: Antiviral activity against HIV1 NL4-3 infected in human MT4 cells assessed as inhibition of virus production after 5 days by Lenti-RT activity assay; type: functional, organism-based
Method in brief: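 HIV-1 NL4-3 in MT4 cells (RPMI 1640, 10% FBS) was adsorbed 1 h at 50–100 pg RNA and washed twice. PI in DMSO (1% final) was added in half-log dilutions, in triplicate. After 5 days at 37°C, supernatant RT was measured and expressed relative to infected untreated control. EC50 came from nonlinear regression, as the mean of three independent experiments.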

[25] = system: Human immunodeficiency virus 1; assay: Antiviral activity against HIV1 in presence of 50% human serum; type: functional, organism-based

SMILES	EC50 [1]	EC50 [2]	EC50 [3]	EC50 [4]	EC50 [5]	Ratio EC50 [7]	EC50 [8]	Ratio EC50 [9]	EC50 [11]	EC50 [12]	Ratio EC50 [13]	Ratio EC50 [14]	Ratio EC50 [15]	Ratio EC50 [16]	further results
CC(C)CN(C[C@@H](O)[C@H](Cc1ccccc1)NC(=O)O[C@H]1CCOC1)S(=O)(=O)c1ccc(N)cc1 [AMPRENAVIR]	855 nM	72 nM	630 nM	900 nM	939 nM	0.5	404 nM	0.7	583 nM	674 nM	0.7				Ratio EC50 (MT4): 12.5; Ratio EC50 (PBMC [6]): 13; Ratio EC50 (PBMC [10]): 9.2
COC(=O)N[C@H](C(=O)N[C@@H](Cc1ccccc1)[C@@H](O)CN(Cc1ccc(-c2ccccn2)cc1)NC(=O)[C@@H](NC(=O)OC)C(C)(C)C)C(C)(C)C [ATAZANAVIR]	34 nM	5 nM	5 nM	20 nM	39 nM	0.1	3 nM	0.6	20 nM	110 nM	0.1	4	7.8	22	
CC(C)CN(C[C@@H](O)[C@H](Cc1ccccc1)NC(=O)O[C@H]1CO[C@H]2OCC[C@H]21)S(=O)(=O)c1ccc(N)cc1 [DARUNAVIR]	9 nM	12 nM	10 nM		83 nM	0.9	8 nM	0.7	6 nM	155 nM	1.1		6.9	12.9	
CC(C)(C)NC(=O)[C@@H]1CN(Cc2cccnc2)CCN1C[C@@H](O)C[C@@H](Cc1ccccc1)C(=O)N[C@H]1c2ccccc2C[C@H]1O.O [INDINAVIR]	65 nM	38 nM	34 nM	22 nM	33 nM	0.5	24 nM	0.8	52 nM	108 nM	0.5	0.5	0.8	2.6	
Cc1cccc(C)c1OCC(=O)N[C@@H](Cc1ccccc1)[C@@H](O)C[C@H](Cc1ccccc1)NC(=O)[C@H](C(C)C)N1CCCNC1=O [LOPINAVIR]	35 nM	18 nM	340 nM	15 nM	12 nM	7.4	260 nM	0.8	28 nM	180 nM	9.7	0.8	0.7	10	EC50 [17]: 15 nM; EC50 [18]: 515 nM; Ratio EC50 [19]: 1; Ratio EC50 [20]: 34; Activity [21]: Active; EC50 [22]: 15 nM; EC50 [23]: 6 nM; Activity [24]: Active
Cc1c(O)cccc1C(=O)N[C@@H](CSc1ccccc1)[C@H](O)CN1C[C@H]2CCCC[C@H]2C[C@H]1C(=O)NC(C)(C)C [NELFINAVIR]	281 nM	18 nM	177 nM	48 nM	83 nM	0.4	100 nM	0.7	199 nM	389 nM	0.6	2.7	4.6	21.6	
CC(C)c1nc(CN(C)C(=O)N[C@H](C(=O)N[C@@H](Cc2ccccc2)C[C@H](O)[C@H](Cc2ccccc2)NC(=O)OCc2cncs2)C(C)C)cs1 [RITONAVIR]	421 nM	46 nM	115 nM	349 nM	514 nM	0.2	84 nM	0.7	310 nM	665 nM	0.3	7.6	11.2	14.5	EC50 [25]: 100 nM
CC(C)(C)NC(=O)[C@@H]1C[C@@H]2CCCC[C@@H]2CN1C[C@@H](O)[C@H](Cc1ccccc1)NC(=O)[C@H](CC(N)=O)NC(=O)c1ccc2ccccc2n1 [SAQUINAVIR]	3.6 nM	12 nM	0.2 nM	5 nM	8 nM	0.1	0.2 nM	0.6	2.2 nM	68 nM	0.1	0.4	0.7	5.7	
